Yeast growth inh: chemicals that inhibit yeast BB579 growth in restrictive medium (lifespan-shortening candidates). S. cerevisiae BB579 growth, OD615, 48 h. inhibition, % at 10 µM. hit rate 0.51% among 140,000. AID 804;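 active = inhibition above a set limit, 3 SD over the mean compound inhibition, cut at about 44% in these data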
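Test system: Saccharomyces cerevisiae DeaD strain BB579, replicative lifespan model yeast | Buffer or medium: Restrictive CSMM-D medium | Doses: One dose, 10 µM compound with 0.25% DMSO | Incubation: 48 h exposure, 30 °C | Detection: Culture absorbance at 615 nm | Control set: Amphotericin B at 10 µg/mL as positive control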
Measles CPE: protection of cells from measles virus; Measles virus-infected cells, CPE protection, absorbance; protection (pct of control), % at 4 µM; hit rate 1.5% among 140,000; AID 841; in the data active = protection mostly above about 24%, no sharp cut-off; inactive = mostly below about 26%
Insulin prom inh: TRM-6 insulin promoter activity inhibition | TRM-6 cells, insulin promoter-eGFP reporter, imaging; reporter expression induced with tamoxifen | inhibition, % at 2 µM | hit rate 0.9% among 130,000 | AID 1273;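 active = inhibition above the mean plus 3 SD, with well images judged a real hit on visual review, cut at about 60% in these data, passing the limit was not always enough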
Mdm2 ligase inh: blocks human Mdm2 ubiquitin ligase activity | Q00987 | cell-based MDM2 ubiquitination luciferase reporter, 2 h; 0 = plate control, 100 = twice control, blank-subtracted | signal enhancement, % at 5 µM | hit rate 0.11% among 210,000 | AID 1230;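 active = signal enhancement of 30% or more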;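 note: luminescence tracks abundance of the self-degrading MDM2-luciferase fusion protein; higher signal means inhibition of MDM2 E3 ligase activity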
Target sequence (Q00987 whole entry, looked up, the tested form may be a part): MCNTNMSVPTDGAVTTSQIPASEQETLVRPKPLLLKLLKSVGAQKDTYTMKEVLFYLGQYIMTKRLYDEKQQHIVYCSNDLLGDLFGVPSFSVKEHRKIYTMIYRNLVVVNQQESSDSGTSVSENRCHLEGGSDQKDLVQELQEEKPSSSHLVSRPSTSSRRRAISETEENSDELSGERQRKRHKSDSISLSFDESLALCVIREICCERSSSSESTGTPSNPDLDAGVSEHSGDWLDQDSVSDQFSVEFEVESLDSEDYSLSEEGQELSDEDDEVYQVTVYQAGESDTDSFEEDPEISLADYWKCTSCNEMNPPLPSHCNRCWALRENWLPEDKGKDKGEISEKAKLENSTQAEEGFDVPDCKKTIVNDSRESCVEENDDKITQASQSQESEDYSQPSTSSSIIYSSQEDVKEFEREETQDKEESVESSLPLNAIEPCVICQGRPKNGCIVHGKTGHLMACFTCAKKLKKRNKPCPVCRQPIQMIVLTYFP
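Material: stable MDM2–luciferase fusion reporter cells / Quantity: 2000 cells/well / Dosing: single 5 µM compound dose, 0.2% final DMSO / Buffer or medium: DMEM / Schedule: 4 h cell settling then 2 h compound exposure, 37 °C / Detection: luminescence with SteadyLite reagent, 15 min at room temperature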
RAM inhibit: inhibitors of the yeast RAM network | S. cerevisiae dse1pr::URA3 reporter, 5-FOA growth OD615, 2 d; analog-sensitive cbk1-as2 kinase mutant strain | hit rate 1.8% among 190,000 | inhibition, % at 50 µM;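 active = inhibition above a set limit, 3 SD over mean compound inhibition, cut at about 8.4% in these data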;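 note: inhibition rescues growth on 5-FOA so higher OD means more RAM inhibition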
Yeast lifespan up: extends the lifespan of yeast; S. cerevisiae growth with nicotinamide, OD615; deaD strain in restrictive glucose medium; inhibition of the nicotinamide effect, % at 10 µM; hit rate 0.68% among 130,000;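 active = inhibition above a set limit, placed 3 SD over the median of all compounds, cut at about 26% in these data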
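Assay system: DeaD-strain S. cerevisiae. Medium: CSMM-D glucose medium, restrictive. Reagent: nicotinamide, 1.5 mM, co-present with compound. Compound: 10 µM single point, 0.25% DMSO. Schedule: culture preincubation 4 h, compound exposure 48 h, both 30 °C. Detection: absorbance at 615 nm.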
RAM efflux-def: restores 5-FOA growth of efflux-deficient yeast | 1,200 tested, under 10 active | max inhibition, % | S. cerevisiae efflux-deficient reporter strain, 5-FOA growth OD615, 2 days | shares compounds with RAM inhibit; call rule not given here
A number is an active result. This is a sample that favours compounds with a hit; in the whole collection about 4% have one here.

Screening COc1ccc(OC)c(NC(=O)c2ccc(NS(=O)(=O)c3c(C)noc3C)cc2)c1 returned Yeast growth inh inactive, Measles CPE inactive, Mdm2 ligase inh inactive, RAM inhibit inactive and Yeast lifespan up inactive.
Screening Cc1ccc(O)c(C(=O)/C=C/c2ccc3c(c2)OCCCO3)c1 returned Yeast growth inh inactive, Measles CPE inactive, Insulin prom inh inactive, Mdm2 ligase inh inactive, RAM inhibit 12, Yeast lifespan up inactive and RAM efflux-def inactive.
CCCCOC(=O)Cn1cnc2ccc(Br)cc2c1=O was read as Yeast growth inh inactive, Measles CPE inactive, Insulin prom inh inactive, Mdm2 ligase inh inactive, RAM inhibit inactive and Yeast lifespan up inactive.
Screening CCN1C(=O)C(CC(=O)Nc2ccc(OC)cc2)N(CCc2ccc(F)cc2)C1=S (stereo not drawn) returned Mdm2 ligase inh inactive, RAM inhibit 16 and RAM efflux-def inactive.
COc1ccc(Cc2nc(C(=O)Nc3ccc(F)cc3)cs2)cc1 was read as Yeast growth inh inactive, Measles CPE inactive, Insulin prom inh inactive, Mdm2 ligase inh inactive, RAM inhibit 15.9, Yeast lifespan up inactive and RAM efflux-def inactive.
`CCOc1ccccc1NC(=O)C(OC(=O)c1ccccc1)c1ccccc1` (stereo not drawn) gave Yeast growth inh inactive, Measles CPE inactive, Mdm2 ligase inh inactive, RAM inhibit inactive and Yeast lifespan up inactive.
Screening CCOC(=O)N1CCN(c2nc(-c3cccc(OC)c3)cc(C(F)(F)F)n2)CC1 returned Yeast growth inh inactive, Measles CPE inactive, Insulin prom inh inactive, Mdm2 ligase inh inactive, RAM inhibit 12.2, Yeast lifespan up inactive and RAM efflux-def inactive.
For CCCCn1c(=O)c(CCC(=O)OC(C)C(=O)Nc2cccc(Cl)c2Cl)nc2ccccc21 (stereo not drawn) the results were Yeast growth inh inactive, Measles CPE inactive, Mdm2 ligase inh inactive, RAM inhibit 16, Yeast lifespan up inactive and RAM efflux-def inactive.
COC(=O)c1ccccc1NC(=O)N1c2ccccc2Sc2ccccc21 was read as Yeast growth inh inactive, Measles CPE inactive, Insulin prom inh inactive, Mdm2 ligase inh inactive, RAM inhibit inactive and Yeast lifespan up inactive.
O=C(c1ccc(Cl)cc1[N+](=O)[O-])N(Cc1ccccc1)Cc1ccccc1 was read as Yeast growth inh inactive, Measles CPE inactive, Insulin prom inh inactive, Mdm2 ligase inh inactive, RAM inhibit 13, Yeast lifespan up inactive and RAM efflux-def inactive.
O=C(Nc1ccc(F)cc1F)c1ccco1 was read as Yeast growth inh inactive, Measles CPE inactive, Insulin prom inh inactive, Mdm2 ligase inh inactive, RAM inhibit inactive and Yeast lifespan up inactive.
`CCC(NC(=O)NCc1ccc2c(c1)OCO2)(C(F)(F)F)C(F)(F)F` gave Yeast growth inh inactive, Measles CPE inactive, Insulin prom inh inactive, Mdm2 ligase inh inactive, RAM inhibit inactive and Yeast lifespan up inactive.
For O=C(Nc1ccccc1)C1=C[C@@H](C2CCCCC2)C[C@@H](OCc2ccc(CO)cc2)O1 the results were RAM inhibit 12 and RAM efflux-def inactive.
CCN(c1ccccc1)S(=O)(=O)c1ccc(NCC2COc3ccccc3O2)nc1 (stereo not drawn) was read as Yeast growth inh inactive, Measles CPE inactive, Mdm2 ligase inh inactive, RAM inhibit 12.6, Yeast lifespan up inactive and RAM efflux-def inactive.
For O=C(O)CCC(=O)Nc1cc(C(F)(F)F)cc(C(F)(F)F)c1 the results were Mdm2 ligase inh inactive.
For COc1ccc(C(=O)/C=C/c2ccc(N3CCCCC3)c([N+](=O)[O-])c2)c(OC)c1 the results were Yeast growth inh inactive, Measles CPE 50, Mdm2 ligase inh inactive, RAM inhibit 17, Yeast lifespan up inactive and RAM efflux-def inactive.
`COc1ccc(N(CC(=O)NCc2ccc(C)cc2)S(=O)(=O)c2c(C)nn(C)c2C)cc1` gave Yeast growth inh inactive, Measles CPE inactive, Insulin prom inh inactive, Mdm2 ligase inh inactive, RAM inhibit 15, Yeast lifespan up inactive and RAM efflux-def inactive.
CCN(CC)CC(=O)Nc1ccc([N+](=O)[O-])cc1 was read as Mdm2 ligase inh inactive and RAM inhibit inactive.
CN1C(=O)/C(=C/c2ccccc2OCc2cccc(F)c2)NC1=S was read as Yeast growth inh inactive, Measles CPE inactive, Insulin prom inh inactive, Mdm2 ligase inh inactive, RAM inhibit 11, Yeast lifespan up inactive and RAM efflux-def inactive.
Screening Nc1ccc(NC(=O)NC2CCCCC2)cc1[N+](=O)[O-] returned Mdm2 ligase inh inactive and RAM inhibit inactive.
O=C(CCCn1c(SCc2cccc(F)c2)nc2ccccc2c1=O)NCC1CCCO1 (stereo not drawn) was read as Insulin prom inh inactive, Mdm2 ligase inh inactive, RAM inhibit 16 and RAM efflux-def inactive.
Screening O=C(COC(=O)CC(c1ccccc1)c1ccccc1)Nc1ccc(F)c(F)c1 returned Insulin prom inh inactive, Mdm2 ligase inh inactive, RAM inhibit 12 and RAM efflux-def inactive.
COc1ccc(CNC(=O)c2cccc(-c3ccc(C)c4ccccc34)n2)cc1 was read as Yeast growth inh inactive, Measles CPE inactive, Insulin prom inh inactive, RAM inhibit 12, Yeast lifespan up inactive and RAM efflux-def inactive.
`Cc1ccc2[nH]c(C(=O)NN=C3CCCCC3)c(-c3ccccc3)c2c1` gave Mdm2 ligase inh inactive and RAM inhibit inactive.
Screening CCCc1nc2ccccc2n1CCOc1ccccc1 returned Yeast growth inh inactive, Measles CPE inactive, Insulin prom inh inactive, Mdm2 ligase inh inactive, RAM inhibit inactive and Yeast lifespan up inactive.
C=CCn1c(SCCC)nc2sc3c(c2c1=O)CCc1ccccc1-3 was read as Yeast growth inh inactive, Measles CPE inactive, Insulin prom inh inactive, Mdm2 ligase inh inactive, RAM inhibit 15, Yeast lifespan up inactive and RAM efflux-def inactive.
Screening CCOC(=O)c1ccc(NC(=S)NC(=O)COc2ccccc2)cc1 returned Yeast growth inh inactive, Measles CPE inactive, Insulin prom inh inactive, Mdm2 ligase inh inactive, RAM inhibit 11, Yeast lifespan up inactive and RAM efflux-def inactive.
For COc1cc(NC(=O)Cn2c(=O)n(-c3cccc(C)c3)c(=O)c3c(C)c(C)sc32)cc(OC)c1 the results were Yeast growth inh inactive, Measles CPE inactive, Insulin prom inh inactive, Mdm2 ligase inh inactive, RAM inhibit inactive and Yeast lifespan up inactive.
For CCOC(=O)C1=C(c2ccccc2)N2CCN=C2S1 the results were Insulin prom inh inactive.
For C=CCNC(=O)c1ccc2c(c1)nnn2C the results were Yeast growth inh inactive, Measles CPE inactive, Mdm2 ligase inh inactive, RAM inhibit 13.5, Yeast lifespan up inactive and RAM efflux-def inactive.
For COC(=O)c1ccccc1NC(=O)c1cnn2cccnc12 the results were Mdm2 ligase inh inactive and RAM inhibit inactive.
